Most compounds without a hit are left out; they make up all but 0.95% or so of the library.
CSN deneddyl inh: CSN deneddylation inhibition; Q92905; Purified CSN, SCF-Nedd8-OG deneddylation, fluorescence polarization; inhibition, % at 12.5 µM; 360,000 compounds, 0.38% hits; AID 651999;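 active means pattern-corrected inhibition above about 35%, with an unprinted fluorescence ratio check between 0.5 and 1.5, limit read from the data, passing the limit was not always enough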;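 further: 0% = enzyme with substrate and 100% = substrate without enzyme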
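Schedule: reaction 90 min, room temperature / Assay system: HEK293T-derived human Csn5 enzyme / Input: Csn5 at 0.24 nM final / Measure: inhibition of Csn5 cleavage, % / Control set: substrate-only high control, full reaction low control / Technique: fluorescence polarization of the substrate / Buffer or medium: Tris/NaCl/DTT buffer, pH 7.5 / Reagent: SCFSkp2-Nedd8OG substrate at 10 nM final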
HNF4A DNA FP: change in binding of human HNF4 alpha to DNA; P41235; HNF4a-FITC DNA binding, fluorescence polarization, 1 h; activity change, % at 10 µM; 360,000 compounds, 0.3% hits; AID 1224865; in the data active means activity change above about 30%, passing the limit was not always enough
ARFGAP1 inh: inhibitors of rat ARFGAP1 | Q62848 | Arfgap1-stimulated ARF1 GTP hydrolysis, GDP FP detection | inhibition, % at 16.5 µM | 360,000 compounds, 0.26% hits | AID 651572;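 active means inhibition above a per-plate limit, mean inhibition of low control wells plus 3 SD, cut at about 25% in these data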;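 further: 0% = DMSO wells with enzyme and 100% = wells lacking Arfgap1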
Target sequence (Q62848 1-136 limits assumed): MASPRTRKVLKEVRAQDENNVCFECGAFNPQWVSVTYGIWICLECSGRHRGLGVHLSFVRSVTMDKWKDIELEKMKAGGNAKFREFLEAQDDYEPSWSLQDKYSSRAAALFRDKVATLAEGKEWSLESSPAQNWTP
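Assay system: purified rat His6-Arfgap1 residues 1-136 (GAP domain); Reagent: human Δ17 ARF1 bound to GTP; Dosing: 16.5 µM single point, 1.26% DMSO; Times: GTP hydrolysis reaction 2 h at 25 °C; Signal: FP, GDP Alexa 633 tracer displaced from anti-GDP antibody, 620/688 nm; Measure: % inhibition from polarization.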
ASAP1 GAP inh: ASAP1 ArfGAP inhibition; AID 624377; Q9ULH1; 360,000 compounds, 0.19% hits; ASAP1-stimulated ARF1 GTP hydrolysis, GDP FP detection; inhibition, % at 16.5 µM; in the data active means inhibition above about 25%;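 further: 0% = vehicle with enzyme and substrate and 100% = no enzyme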
Target sequence (Q9ULH1 325-724 limits assumed): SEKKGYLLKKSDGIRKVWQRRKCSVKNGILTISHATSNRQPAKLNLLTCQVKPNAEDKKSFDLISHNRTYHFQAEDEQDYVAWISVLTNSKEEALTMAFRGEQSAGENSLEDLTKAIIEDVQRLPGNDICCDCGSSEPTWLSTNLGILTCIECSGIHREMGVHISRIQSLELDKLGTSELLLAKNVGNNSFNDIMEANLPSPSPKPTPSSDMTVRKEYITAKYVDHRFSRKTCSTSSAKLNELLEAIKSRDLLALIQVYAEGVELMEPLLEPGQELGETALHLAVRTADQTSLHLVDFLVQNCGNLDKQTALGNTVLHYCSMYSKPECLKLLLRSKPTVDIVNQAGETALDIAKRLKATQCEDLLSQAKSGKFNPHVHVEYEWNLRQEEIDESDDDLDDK
* marks the source's active call; other numbers are inactive results; · = no result shown.

SMILES	CSN deneddyl inh	HNF4A DNA FP	ARFGAP1 inh	ASAP1 GAP inh
Cc1cccc(NS(=O)(=O)c2ccc(NC(=O)N3CCCCC3)cc2)c1	43*	0	1	-2
Cc1cc(=O)c2ccccc2n1CC(=O)NCc1ccccc1	-2	30*	-9	7
N#Cc1ccsc1NC(=O)c1cccc(-n2cnnn2)c1	38*	42*	1	17
CC(=O)N(C)c1ccc(C=C2C=Cc3ccccc32)cc1	2	4	-6	-6
CCOc1cc(/C=C2/C(=N)N3C(=NC2=O)SN=C3S(=O)(=O)CC)ccc1OC(=O)c1ccco1	30	27	-1	-2
COc1ccccc1NS(=O)(=O)c1cc([N+](=O)[O-])ccc1N/N=C/c1c(C)[nH]c2ccccc12	26	57*	10	-3
C=CCOc1ccc(CNC(C)(C)C)cc1OC	-4	51*	6	-11
CCCc1nc2c3ccccc3ccn2c1Cc1ccc(OC)cc1C	26	43*	18	1
Cn1ccc2c(-c3ccc4c(c3)OCCO4)cc3c(c21)C1CCC3C1 (stereo not drawn)	117*	2	-3	-7
Nc1ccc(S(=O)(=O)N2CCc3ccccc32)cc1	0	85*	-10	1
CCOc1ccc(C(C)C)cc1S(=O)(=O)n1ccnc1C	73*	1	1	6
COC(=O)CC#C[C@@H](C)[C@H](NS(=O)(=O)c1ccc(C)cc1)C(C)(C)C	·	·	-2	1
O=C(c1ccc2c(c1)OCO2)N1CCC(Cc2ccccc2)CC1	-3	-6	-1	-5
N#Cc1c(-c2ccco2)cc(-c2ccc(F)cc2)nc1N	27	44*	-13	8
CCOc1ccc(C(=O)c2ccccc2C(=O)O)cc1OCC	57*	0	11	-11
COc1ccc(C)cc1S(=O)(=O)n1ccnc1C	5	2	8	2
CCOC(=O)C1=C(CSc2nc(-c3ccccc3)ccc2C#N)OC(N)=C(C#N)C1c1cccnc1 (stereo not drawn)	32	32	8	9
CN1CCC(=NNC(=O)C(=O)Nc2cccc(Br)c2)CC1	-1	31*	-5	-15
COc1ccc(-c2csc(NC(=O)COc3ccc(N(C)S(=O)(=O)c4ccc(C)cc4)cc3)n2)cc1	-5	3	-7	1
C=CCC12C[C@@]3(O[C@H](c4ccc(C(F)(F)F)cc4)N=C3C[C@H](c3ccc(OC)cc3)[C@H]1C)N(Cc1ccc3c(c1)OCO3)C2=O	·	·	-6	3
COc1ccc(C)cc1NC(=S)N1CC(C)OC(C)C1 (stereo not drawn)	-2	1	8	-16
O=C(CCc1c[nH]c2ccccc12)Nc1ccc(Nc2cccnc2)c(Br)c1	·	·	15	18
S=C(Nc1ccc(Cl)cc1)N1CCOCC1	42*	2	3	19
O=C1/C(=C/c2ccc(O)c(O)c2)Oc2cc(O)ccc21	30	20	2	0
COc1ccc(C(=O)CC2(O)C(=O)N(CN3CCOCC3)c3ccc(Br)cc32)cc1 (stereo not drawn)	·	·	-1	2
SMILES	CSN deneddyl inh	HNF4A DNA FP	ARFGAP1 inh	ASAP1 GAP inh
O=C(COC(=O)CNC(=O)c1ccc(Cl)cc1Cl)NC(=O)NC1CCCCC1	4	5	-8	8
COC(=O)[C@]12C[C@H](CC(=O)N3CCN(C(=O)C4CC4)CC3)C(=O)N(Cc3ccccc3)C1=C[C@H](C(C)C)O[C@@H]2C1CC1	·	·	5	1
CC(=O)c1ccc(CCCc2ccc(C(C)=O)cc2)cc1	1	0	17	7
Cc1nnc(SCC(=O)Nc2ccc3c(c2)OCCO3)n1CC1CCCO1 (stereo not drawn)	2	-5	2	-3
CN(C)c1ccc(N/C=C/C(=O)c2ccc(F)cc2)cc1	13	44*	·	·
CC1Cc2cccc3c(O)c(C(=O)c4nn[nH]n4)c(=O)n1c23 (stereo not drawn)	1	0	-2	8
COC(=O)C(=Cc1ccc(-c2ccsc2C(=O)OC)o1)C(=O)OC	4	1	3	4
CC(=O)Nc1cccc(Nc2nc(-c3ccccc3)nc3ccccc23)c1	11	4	3	17
S=c1[nH]nc(-c2cc(-c3ccccc3)n[nH]2)n1/N=C/c1ccc(Cl)cc1	1	-3	-3	1
CCOc1cc(/C=N/NC(=O)c2nnn(-c3nonc3N)c2C)ccc1OCc1ccc(C)cc1	41*	25	-6	-1
CC(=O)Nc1ccc(NC(=O)C(C)OC(=O)c2cccs2)cc1 (stereo not drawn)	1	3	-5	-1
CC(=O)Nc1ccc(N=Cc2c(O)ccc3ccccc23)cc1	42	77*	-7	-3
CCCn1c(C)c(CC(=O)Nc2ccc(N(C)c3ccccn3)cc2)c2ccccc21	·	·	1	-6
OCCNc1nc(Nc2ccc(Br)cc2)nc2ccccc12	·	·	2	26*
CCCCCCNc1ccc(C(=O)OCC)cc1	124*	-4	6	6
COC(=O)c1cc(C(=O)OCC(=O)c2ccc3c(c2)NC(=O)CO3)cc([N+](=O)[O-])c1	70*	6	8	-3
COc1cccc(CC2(CO)CCCN(Cc3cn[nH]c3-c3ccccc3)C2)c1 (stereo not drawn)	-4	-1	-10	17
COc1ccc(S(=O)(=O)N2CCC(C(=O)N[C@@H](C)C(=O)NCc3cccnc3)CC2)cc1	-2	1	7	-13
COc1ccc(-c2[nH]c(-c3ccc(C)cc3)nc2SCC(=O)Nc2nccs2)cc1	-7	30*	8	-5
COc1cccc(-c2nn(-c3ccccc3)cc2CN(C)C(C)c2ccncn2)c1 (stereo not drawn)	2	1	-6	3
CCCCCCCCCC(=O)OCC(O)CO (stereo not drawn)	1	1	7	-16
O=c1c2ccccc2nc(/C=C/c2ccc([N+](=O)[O-])o2)n1CCCO	24	74*	-2	7
C/C(N)=C(/C#N)C(=O)COC(=O)C1CCC(C(C)(C)C)CC1 (stereo not drawn)	117*	-1	1	3
c1nc(NC2CCCCC2)c2[nH]cnc2n1	45*	-3	20	-3
CC(=O)NC(=S)NNC(=O)C(c1ccccc1)c1ccccc1	77*	3	1	5
SMILES	CSN deneddyl inh	HNF4A DNA FP	ARFGAP1 inh	ASAP1 GAP inh
Cc1cccc(-n2nc3c(c2NC(=O)c2ccco2)CSC3)c1C	36*	-20	-19	-3
COc1cc(/C=C(\NC(C)=O)C(=O)NC(C)(C)C)ccc1OC(C)=O	-5	3	-2	3
Cc1cc(F)ccc1NS(=O)(=O)c1cccc2nsnc12	3	3	9	-12
CC(C)OC(=O)c1nn2c(C(F)(F)F)cc(-c3ccco3)nc2c1Cl	14	65*	1	-5
COc1ccc(/C=C/C(=O)Nc2sc3c(c2C(=O)NCc2cccnc2)CCCC3)cc1	0	-6	-4	0
COc1ccccc1Cc1c(C2CCCCC2)nc2ccc(C)cn12	10	3	-4	7

Assay outcomes as filed in PubChem BioAssay.
